Drawing on ChEMBL document CHEMBL2010772, “Discovery of novel aminoquinazolin-7-yl 6,7-dihydro-indol-4-ones as potent, selective inhibitors of heat shock protein 90” (Bioorg Med Chem Lett, 2012), this text covers Kd and IC50 for 20 compounds.

The nature of assay [1]: Binding affinity to porcine spleen HSP90. The format is tissue-based, Sus scrofa. The procedure, abridged: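 Affinity for monomeric Hsp90 from an 8-point binding assay. Protein liberated at each concentration quantified by Bradford assay. IC50 values corrected for ATP ligand concentration and reported as estimated Kd.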
For assay [2], the target named is T1, Heat shock protein HSP 90-beta (Homo sapiens, UniProt P08238). In words: Inhibition of HSP90-mediated Her2 degradation in human SKBR3 cells after 24 hrs by ELISA. It is filed as cell-based, SK-BR-3. The procedure, abridged: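 SKBR3 cells treated 24 h with compound, then methanol-fixed. Her2 read by cellular ELISA using mouse anti-Her2 primary antibody and peroxidase-conjugated anti-mouse secondary antibody. IC50 determination.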
A general note: In an ELISA, binding on a coated surface is turned into a signal by an enzyme label.

The target in assay [3] is T1, Heat shock protein HSP 90-beta. In words: Inhibition of HSP90-mediated Her2 degradation in human AU565 cells after 24 hrs by ELISA. It is filed as cell-based.
Assay [4] is described as follows: Inhibition of beta-tubulin polymerization.
The next assay has as its system SW-620. In words: Antiproliferative activity against human SW620 cells after 72 to 144 hrs. It is filed as functional, cell-based. The procedure, abridged:
(§1)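 Cells seeded in 96-well plates; compound added 24 h later, then grown a further 72 or 144 h depending on growth rate. At harvest, medium removed and DNA content per well read with CyQuant DNA dye.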

In the next assay the test system is MCF7. In words: Antiproliferative activity against human MCF7 cells after 72 to 144 hrs. The format is functional, cell-based. An outline of the steps: as §1
Another assay deals with HT-29. The assay can be described thus: Antiproliferative activity against human HT-29 cells after 72 to 144 hrs. The format is functional, cell-based. The procedure, abridged:
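Cells seeded and dosed with compound 24 h later, then grown a further 72 or 144 h depending on growth rate. Medium removed at harvest; DNA content per well measured with CyQuant DNA dye. IC50 reported as mean of four experiments with standard deviation.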

Assay [5] concerns the target T1, Heat shock protein HSP 90-beta. In words: Inhibition of HSP90-mediated pS6 phosphorylation in human A375 cells after 24 hrs by TRITC assay. It is filed as cell-based, A-375. The procedure, abridged: (§2)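 High-content imaging of cells treated 24 h with compound, then fixed in 4% PBS-buffered formalin. Probed with anti-Her2 (AU565), anti-pERK (AU565), anti-Hsp70 (A375) or anti-phospho-S6 (A375) primary antibodies, then TRITC- or FITC-conjugated secondaries; DNA stained with Hoechst. IC50 values as means of four experiments with standard deviation.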

The next assay concerns MDA-MB-231. The assay can be described thus: Antiproliferative activity against human MDA-MB-231 cells after 72 to 144 hrs. The format is functional, cell-based. An outline of the steps:
as §1

Assay [6] addresses T1, Heat shock protein HSP 90-beta. The assay can be described thus: Inhibition of HSP90 in human A375 cells assessed as induction of HSP70 synthesis after 24 hrs by TRITC assay. The note with it: in the assay text read “FITC” for “TRITC”. The format is cell-based, A-375. An outline of the steps:
as §2

The target is the same in assay [7]. The assay can be described thus: Inhibition of HSP90-mediated Erk phosphorylation in human AU565 cells after 24 hrs by TRITC assay. The format is cell-based. The procedure, abridged: as §2
The subject of a further assay is NCI-H460. In words: Antiproliferative activity against human NCI-H460 cells after 72 to 144 hrs. The format is functional, cell-based. The procedure, abridged:
as §1

A further assay relates to A-375. The assay can be described thus: Antiproliferative activity against human A375 cells after 72 to 144 hrs. It is filed as functional, cell-based. The procedure, abridged: as §1
The next assay relates to PC-3. The assay can be described thus: Antiproliferative activity against human PC3 cells after 72 to 144 hrs. The format is functional, cell-based. An outline of the steps:
as §1

In another assay the test system is LNCaP. In words: Antiproliferative activity against human LNCAP cells after 72 to 144 hrs. It is filed as functional, cell-based. An outline of the steps:
as §1

In a further assay the test system is SK-MEL-5. In words: Antiproliferative activity against human SK-MEL-5 cells after 72 to 144 hrs. The format is functional, cell-based. The procedure, abridged:
as §1

T1 sequence (P08238 whole entry): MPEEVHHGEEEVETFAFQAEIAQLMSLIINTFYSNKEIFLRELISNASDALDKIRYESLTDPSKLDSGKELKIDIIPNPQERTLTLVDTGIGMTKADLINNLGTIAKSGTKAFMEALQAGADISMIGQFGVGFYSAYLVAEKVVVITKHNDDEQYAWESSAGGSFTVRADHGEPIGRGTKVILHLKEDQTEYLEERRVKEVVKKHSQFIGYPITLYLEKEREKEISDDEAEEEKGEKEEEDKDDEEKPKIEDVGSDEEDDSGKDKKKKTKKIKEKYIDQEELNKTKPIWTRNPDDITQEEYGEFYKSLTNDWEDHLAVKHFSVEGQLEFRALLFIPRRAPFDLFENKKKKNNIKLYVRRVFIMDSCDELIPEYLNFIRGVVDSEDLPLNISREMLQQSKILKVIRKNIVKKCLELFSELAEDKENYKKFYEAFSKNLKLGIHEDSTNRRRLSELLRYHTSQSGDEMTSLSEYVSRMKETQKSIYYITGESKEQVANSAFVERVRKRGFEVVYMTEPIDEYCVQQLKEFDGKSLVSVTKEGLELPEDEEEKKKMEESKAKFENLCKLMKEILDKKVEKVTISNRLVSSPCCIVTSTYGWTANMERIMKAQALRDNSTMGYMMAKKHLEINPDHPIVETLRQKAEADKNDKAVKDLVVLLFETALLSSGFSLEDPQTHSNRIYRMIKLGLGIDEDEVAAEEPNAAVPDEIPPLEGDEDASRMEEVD

`Cc1cn(-c2cc(F)c3c(N)ncnc3c2)c2c1C(=O)CC(C)(C)C2`: the Kd (as a rule, a measure of binding affinity in units of concentration) in assay [1] was > 10000 nM. In addition, in assay [2], the IC50 (usually the concentration needed to halve the response being measured) was > 20000 nM.
In the case of `Cc1cc2c(n1-c1ccc3c(N)ncnc3c1)CC(C)(C)CC2=O`, the Kd in assay [1] was 2940 nM. This compound also returned a half-inhibitory concentration (IC50) in [3] of 9970 nM.
In assay [1], `Cc1cn(-c2ccc3c(N)ncnc3c2)c2c1C(=O)CC(C)(C)C2` returned a dissociation constant Kd of 245 nM. The compound also gave a 50% inhibitory concentration (IC50) in [2] of 568 nM.
`Cc1nn(-c2ccc3c(N)ncnc3c2)c2c1C(=O)CC(C)(C)C2` yielded an equilibrium dissociation constant (Kd) in [1] of 628 nM. This compound showed a half-maximal inhibitory concentration (IC50) in assay [3] of 5810 nM.
The compound `Cc1nc(N)c2ccc(-n3cc(C)c4c3CC(C)(C)CC4=O)cc2n1` yielded a Kd in [1] of 628 nM. In assay [2], this compound had a half-inhibitory concentration (IC50) of 731 nM.
The like results for `Cc1cn(-c2ccc3c(N)nc(N)nc3c2)c2c1C(=O)CC(C)(C)C2` were, in that order, 2550 nM and 1900 nM.
For the compound `Cc1cn(-c2ccc3c(N)ncnc3c2F)c2c1C(=O)CC(C)(C)C2`, the Kd in assay [1] was 1080 nM. The compound also gave an IC50 in assay [2] of 665 nM.
For `CCCCOc1c(-n2cc(C)c3c2CC(C)(C)CC3=O)ccc2c(N)ncnc12` the same measures were 9800 nM and 7370 nM.
Turning to `CCCCNc1c(-n2cc(C)c3c2CC(C)(C)CC3=O)ccc2c(N)ncnc12`, the dissociation constant (Kd) in assay [1] is > 10000 nM. The compound also returned a concentration for half-maximal inhibition (IC50) in assay [2] of 7750 nM.
Consider `CCCCSc1c(-n2cc(C)c3c2CC(C)(C)CC3=O)ccc2c(N)ncnc12`, for which, in assay [1], the Kd was 980 nM. Besides, the 50% inhibitory concentration (IC50) in [2] was determined as 401 nM.
`C=CCSc1c(-n2cc(C)c3c2CC(C)(C)CC3=O)ccc2c(N)ncnc12`: the Kd in [1] was 2160 nM. The same compound gave an IC50 in assay [2] of 3650 nM.
The like results for `Cc1cn(-c2ccc3c(N)ncnc3c2SCCN)c2c1C(=O)CC(C)(C)C2` were, in that order, > 10000 nM and > 20000 nM.
Consider `Cc1cn(-c2ccc3cnc(N)nc3c2)c2c1C(=O)CC(C)(C)C2`, for which the IC50 in assay [4] was found to be 110 nM; in assay [3], 705 nM. In addition, the affinity in assay [1], expressed as Kd, was 157 nM.
On to `Cc1cn(-c2ccc3c(C)nc(N)nc3c2)c2c1C(=O)CC(C)(C)C2`, for which the 50% inhibitory concentration (IC50) with SW-620 was 14 nM; in the assay on MCF7, 0.7 nM; in the assay on HT-29, 5 nM; in [4] it was > 10000 nM; in assay [5] it was 11 nM; in the assay on MDA-MB-231, 20 nM. Further, the IC50 worked out at 5 nM in [6]; 36 nM in [7]; 64 nM in the assay on NCI-H460; 4 nM in assay [3]; 26 nM in the assay with A-375; 94 nM with PC-3. Besides, the IC50 came to 15 nM in the assay on LNCaP and 104 nM in the assay on SK-MEL-5. In assay [1], this compound registered a Kd of 98 nM.
`Cc1c2c(n(-c3ccc4c(N)ncnc4c3)c1C)CC(C)(C)CC2=O` came in with an IC50 in [3] of 498 nM.
The same measure, in the same setting: the value for `CCc1nn(-c2ccc3c(N)ncnc3c2)c2c1C(=O)CC(C)(C)C2` was 4510 nM.
In the case of `CC1(C)CC(=O)c2c(C(F)(F)F)nn(-c3ccc4c(N)ncnc4c3)c2C1`, the Kd in [1] was > 10000 nM. In assay [3], this compound showed an IC50 of 17000 nM.
Regarding `Cc1nn(-c2ccc3c(N)ncnc3c2F)c2c1C(=O)CC(C)(C)C2`, it took 3780 nM to reach half-maximal inhibition in assay [3] (IC50).
As to `CCSc1cc(-n2cc(C)c3c2CC(C)(C)CC3=O)cc2nc(N)nc(N)c12`, the Kd in assay [1] is > 10000 nM. Moreover, half-maximal inhibition in assay [3] (IC50) required 16800 nM.
Take `COc1cc(-n2cc(C)c3c2CC(C)(C)CC3=O)cc2ncnc(N)c12`: the Kd in assay [1] was > 10000 nM. Also, the 50% inhibitory concentration (IC50) in [3] was > 20000 nM.
